# Source: PubChem BioAssay (Sanford-Burnham Center for Chemical Genomics)
# EBI2 antag = blocks human EBI2 receptor beta-arrestin signaling. P32249. EBI2 beta-arrestin recruitment, luminescence, 7a,25-OHC stimulated. inhibition, % at 5 µM. 0.81% of 360,000 active; in the data active means inhibition above about 38%;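 further: enzyme fragment complementation signal reports receptor beta-arrestin coupling in cells; 0% = agonist plus DMSO wells and 100% = wells without agonist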
# Target sequence (P32249 whole entry, looked up, the tested form may be a part): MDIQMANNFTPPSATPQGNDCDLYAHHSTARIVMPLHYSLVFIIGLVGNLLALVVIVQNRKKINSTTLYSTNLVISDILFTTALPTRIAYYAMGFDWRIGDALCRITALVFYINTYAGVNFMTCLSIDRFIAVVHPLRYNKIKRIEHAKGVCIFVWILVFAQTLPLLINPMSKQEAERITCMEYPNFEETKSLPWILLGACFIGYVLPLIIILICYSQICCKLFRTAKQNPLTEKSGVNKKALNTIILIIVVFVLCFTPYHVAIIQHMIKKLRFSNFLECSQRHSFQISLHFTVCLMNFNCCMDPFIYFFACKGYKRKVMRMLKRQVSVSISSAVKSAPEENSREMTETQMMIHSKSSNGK
# SENP1 inh = SENP1 (human) catalytic domain inhibition | Q9P0U3 | 0.21% of 360,000 active | inhibition, % at 10 µM | AID 624204 | recombinant SENP1 catalytic domain, CyPet-SUMO1-YPet FRET cleavage;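 active means inhibition at least 30% at 10 µM, raw YFP signal under a set limit, fluorescence ratio 0.5 to 1.5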;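 further: 0% = enzyme with DMSO and 100% = no enzyme wells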
#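 Material – human SENP1 catalytic domain · Input – SENP1 enzyme, 20 pM final · Compound dosing – single concentration of 10 µM compound, 0.5% DMSO final · Timing – enzyme reaction for 50 min at room temperature, dark · Measured by – FRET fluorescence in CFP and YFP emission channels · Control set – no-enzyme wells low, DMSO-plus-enzyme wells high control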
# NR3A LBD binder = NR3A (human) ligand-binding domain modulation; 2.5% of 340,000 active; Tm shift relative to glycine control, % at 25 µM; NR3A LBD differential scanning fluorimetry, Tm shift; 0% = protein alone, 100% = glycine-bound protein;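 active means melting temperature shift of at least 10% of the positive control shift, at one fixed dose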
# MPTP inh = permeability transition pore inhibition; isolated mouse mitochondria, Ca2+ swelling absorbance, 30 min; inhibition, % at 10 µM; 1.4% of 360,000 active; AID 602449;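 active means inhibition of 50% or more, scaled per plate between neutral and stimulator controls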;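 further: 0% = DMSO wells given calcium and 100% = 1 mM EGTA wells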
# * = called active by the depositor; x = no result given. Most compounds without a hit are left out; they make up all but 4.4% or so of the library.
SMILES,EBI2 antag,SENP1 inh,NR3A LBD binder,MPTP inh
Cc1cc(NC(=O)COC(=O)C2CC(=O)N(c3ccc(C)c(Cl)c3)C2)no1 (stereo unspecified),-4.9,2.5,20.6*,-0.1
CCN(C[C@H]1N[C@@](Cc2ccccc2)(C(=O)OC)[C@H]2C(=O)N(C)C(=O)[C@@H]12)C(=O)Nc1ccc(Cl)cc1,1.4,2.2,-3.8,0.2
C=CCn1c(C)cc(C(=O)CSc2nc3ccccc3[nH]2)c1C,-5.5,-0.6,2.0,16.1
CCOc1ccc(NC(=O)CC2C(=O)N(C)C(=S)N2Cc2ccc3c(c2)OCO3)cc1 (stereo unspecified),-7.4,0.8,12.2*,-4.7
CCOC(=O)c1cc(-c2ccccc2)sc1NC(=O)COC(=O)c1ccc(Cl)c(S(N)(=O)=O)c1,-1.5,-1.6,11.4*,-0.2
CCOc1ccc(OCC)c(NC(=O)CN2CCN(c3cccc(C)c3C)CC2)c1,33.9,1.0,10.6*,6.9
Cc1cccc(N2CCN(CC(=O)Nc3ccccc3[N+](=O)[O-])CC2)c1C,-5.3,1.7,15.3*,2.4
C[C@@H]1CN([C@H](C)CO)C(=O)CCCn2cc(nn2)CO[C@H]1CN(C)C(=O)Nc1cccc2ccccc12,-2.5,-1.6,x,-1.1
Cc1cccc(NC(=O)Cn2c(O)c(N=NC(=O)c3ccccc3O)c3ccccc32)c1,-4.9,5.2,20.6*,0.3
CC(=O)Nc1ccc(NC(=O)Nc2ccc(C)c(C)c2)cc1,2.7,2.1,13.2*,0.3
ON=C(c1ccccc1)c1ccc2c3c(cccc13)CC2,1.8,1.5,x,2.1
COc1ccc(Nc2nc(-c3ccccc3)nc3ccccc23)cc1,-21.1,4.0,34.2*,0.8
CN(C)Cc1c(C(=O)N/N=C/c2cccc(OCc3ccc(F)cc3)c2)nnn1-c1nonc1N,-1.3,2.0,2.7,2.3
O=[N+]([O-])c1cccc(-c2csc(Nc3ccccc3)n2)c1,17.7,6.2,30.3*,3.4
CCOc1ccc(N(CC(=O)Nc2cccnc2)S(=O)(=O)c2ccc(C)cc2)cc1,19.5,0.7,15.5*,1.5
CCc1cc2c(=O)n(-c3ccccc3)c(=S)[nH]c2s1,-4.4,2.0,-0.5,-1.1
Cc1cccc(NC(=O)CSc2nc(NS(=O)(=O)c3ccccc3)cc(=O)[nH]2)c1,-6.7,-0.3,-0.2,-0.5
O=C(/C=C/c1cccs1)c1ccc([N+](=O)[O-])cc1,1.5,1.4,1.2,4.0
NS(=O)(=O)c1ccc(NC(=S)NC(=O)/C=C/c2cccs2)cc1,9.0,-1.8,6.8,0.1
Cc1ccc(C(=O)CCC(=O)N2CCN(c3ccccc3O)CC2)cc1,-0.2,-11.9,19.5*,0.4
COc1ccc2nc(SCC(=O)Nc3ccccc3OC)[nH]c2c1,-10.9,-7.2,-0.5,1.1
COc1ccc(CCNC(=O)CSc2nn(-c3ccccc3)c(=S)s2)cc1OC,10.1,2.5,18.5*,2.0
O=c1ccn([C@@H]2O[C@H](CNS(=O)(=O)C3CC3)[C@@H](O)[C@H]2O)c(=O)[nH]1,-0.4,-0.1,14.0*,-1.2
CCCn1nc(C(=O)Nc2cc(S(=O)(=O)Nc3ccc(OC)cc3)ccc2O)c2ccccc2c1=O,8.5,3.1,27.1*,6.1
Cc1ccc(SCc2cc(=O)[nH]c(/N=C(\N)Nc3ccc(C)c(C)c3)n2)cc1,17.3,0.8,-0.2,3.5
SMILES,EBI2 antag,SENP1 inh,NR3A LBD binder,MPTP inh
COc1cccc2c1OCC(C(=O)Nc1nccs1)=C2,-17.6,-6.0,-2.4,4.3
O=[N+]([O-])c1cc(/C=N\O)ccc1Oc1ccc(F)cc1,-1.9,0.6,16.1*,-0.5
COc1cccc(OC)c1C(=O)NC(=S)Nc1ccc2c(c1)OCCO2,12.5,0.5,-0.8,0.5
O=S(=O)(Nc1cccc(-c2ccc3nncn3n2)c1)c1ccccc1F,2.7,-0.1,12.8*,-0.6
CN(C(=O)c1ccc(NC(=O)C2CCCN(C(=O)OC(C)(C)C)C2)cc1)C1CC1 (stereo unspecified),-6.7,0.5,-1.8,1.2
COc1ccc(C)cc1NC(=O)Nc1ccc2c(c1)CCC2,12.5,1.8,11.1*,0.5
O=C(O)CN1C(=O)/C(=C\c2cccc(OCc3ccccc3F)c2)SC1=S,-3.7,3.7,30.8*,1.8
Cc1noc(C)c1S(=O)(=O)N1CCN(c2ccc([N+](=O)[O-])cc2)CC1,10.9,-10.5,0.7,-0.6
O=C(COC(=O)CCc1c[nH]c2ccccc12)Nc1cc([N+](=O)[O-])ccc1Cl,0.3,2.0,0.8,0.0
